Results on twelve compounds are retold here after ChEMBL document CHEMBL1124369, “Pyrido[3,4-e]-1,2,4-triazines and related heterocycles as potential antifungal agents” (1989).

In brackets after ≈: the same amount, converted by molar mass.

The subject of assay [1] is Candida albicans. Description: Antifungal activity against Candida albicans. The class given is functional. In outline: (§1)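 Agar dilution MIC. Twofold serial drug dilutions in yeast nitrogen base medium with 1% dextrose, 0.15% asparagine and 1.5% agar. Agar surfaces inoculated using a Steers multiple inocula replicator, then incubated at 35 °C for 24-48 h. MIC was recorded as the lowest concentration inhibiting visible growth. Amphotericin B, miconazole and nystatin served as controls.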

Assay [2] concerns Trichophyton benhamiae. Description: Antifungal activity against Trichophyton mentagrophytes; Range is 32-64. The class given is functional, trychophyton mentagrophytes. The essentials:
as §1

Assay [3] concerns Aspergillus niger. Description: Antifungal activity against Aspergillus niger. The class given is functional. In outline:
as §1

The test system of assay [4] is Candida parapsilosis. In words: Antifungal activity against Candida parapsilosis. The class given is functional. Particulars: Lodderomyces parapsilosis. The essentials: as §1
For assay [5], the system named is Trichophyton rubrum. In words: Antifungal activity against Trichophyton rubrum; Range is 16-32. The class given is functional. The essentials: as §1
Assay [6] concerns Candida tropicalis. In words: Antifungal activity against Candida tropicalis. The class given is functional. The essentials:
as §1

In assay [7] the test system is Kluyveromyces marxianus. Description: Antifungal activity against Candida pseudotropicalis. The class given is functional. The essentials: as §1
In assay [8] the test system is Trichophyton rubrum. Description: Antifungal activity against Trichophyton rubrum. The class given is functional. In outline: as §1
In assay [9] the test system is Kluyveromyces marxianus. In words: Antifungal activity against Candida pseudotropicalis; Range is 2-4. The class given is functional. In outline:
as §1

Assay [10] has as its system Aspergillus niger. Description: Antifungal activity against Aspergillus niger; Range is 64-128. The class given is functional. The essentials: as §1
Assay [11] concerns Trichophyton benhamiae. Description: Antifungal activity against Trichophyton mentagrophytes. The class given is functional, trychophyton mentagrophytes. The essentials: as §1
The subject of assay [12] is Candida tropicalis. Description: Antifungal activity against Candida tropicalis; Range is 8-32. The class given is functional. The essentials: as §1
Assay [13] has as its system Candida albicans. Description: Antifungal activity against Candida albicans; Range is 8-16. The class given is functional. The essentials: as §1
In assay [14] the test system is Kluyveromyces marxianus. Description: Antifungal activity against Candida pseudotropicalis; Range is 8-16. The class given is functional. In outline: as §1
The test system of assay [15] is Diutina rugosa. Description: Antifungal activity against Candida rugosa. The class given is functional. The essentials: as §1
Assay [16] concerns Candida albicans. Description: Antifungal activity against Candida stellatoidea. The class given is functional. The essentials: as §1
The subject of assay [17] is Mucor fragilis. Description: Antifungal activity against Mucor fragilis. The class given is functional. In outline:
as §1

The test system of assay [18] is Candida albicans. In words: Antifungal activity against Candida albicans; Range is 64-128. The class given is functional. The essentials:
as §1

For assay [19], the system named is Candida tropicalis. Description: Antifungal activity against Candida tropicalis; Range is 16-32. The class given is functional. In outline: as §1
The test system of assay [20] is Candida albicans. Description: Antifungal activity against Candida albicans; Range is 16-32. The class given is functional. In outline: as §1
The subject of assay [21] is Trichophyton benhamiae. In words: Antifungal activity against Trichophyton mentagrophytes; Range is 8-32. The class given is functional, trychophyton mentagrophytes. In outline:
as §1

Assay [22] has as its system Candida tropicalis. In words: Antifungal activity against Candida tropicalis; Range is 4-16. The class given is functional. The essentials: as §1
The test system of assay [23] is Aspergillus niger. Description: Antifungal activity against Aspergillus niger; Range is 32-64. The class given is functional. In outline: as §1
Assay [24] relates to Trichophyton rubrum. In words: Antifungal activity against Trichophyton rubrum; Range is 1-2. The class given is functional. The essentials: as §1
Assay [25] concerns Trichophyton rubrum. In words: Antifungal activity against Trichophyton rubrum; Range is 2-4. The class given is functional. In outline: as §1
Assay [26] has as its system Kluyveromyces marxianus. In words: Antifungal activity against Candida pseudotropicalis; Range is 32-64. The class given is functional. The essentials:
as §1

For assay [27], the system named is Aspergillus niger. Description: Antifungal activity against Aspergillus niger; Range is 8-16. The class given is functional. The essentials:
as §1

Assay [28] has as its system Trichophyton rubrum. Description: Antifungal activity against Trichophyton rubrum; Range is 4-8. The class given is functional. In outline: as §1
Assay [29] relates to Trichophyton rubrum. In words: Antifungal activity against Trichophyton rubrum; Range is 32-64. The class given is functional. In outline:
as §1

In assay [30] the test system is Candida albicans. In words: Antifungal activity against Candida albicans; Range is 32-64. The class given is functional. In outline: as §1
Assay [31] deals with Trichophyton benhamiae. Description: Antifungal activity against Trichophyton mentagrophytes; Range is 32-128. The class given is functional, trychophyton mentagrophytes. The essentials: as §1
Assay [32] deals with Trichophyton rubrum. In words: Antifungal activity against Trichophyton rubrum; Range is 64-128. The class given is functional.
Assay [33] deals with Kluyveromyces marxianus. Description: Antifungal activity against Candida pseudotropicalis; Range is 4-8. The class given is functional. The essentials: as §1
Assay [34] relates to Trichophyton benhamiae. In words: Antifungal activity against Trichophyton mentagrophytes; Range is 4-8. The class given is functional, trychophyton mentagrophytes. In outline: as §1

For the compound `CC(C)(C)c1nnc2ccncc2n1`, the MIC in assay [1] was determined as 64 µg/mL (≈ 340 µM); in [2], 32 µg/mL (≈ 170 µM); in assay [3], 64 µg/mL (≈ 340 µM); in [4], 64 µg/mL (≈ 340 µM); in assay [5] it was 16 µg/mL (≈ 85 µM); in assay [6] it was 64 µg/mL (≈ 340 µM). In [7], this compound returned an MIC of 64 µg/mL (≈ 340 µM).

For the compound `c1ccc2c(c1)ncc1nc(-c3ccncc3)nnc12`, the minimum inhibitory concentration (MIC) came to 128 µg/mL (≈ 494 µM) in assay [1]; 64 µg/mL (≈ 247 µM) in [8]; 2 µg/mL (≈ 7.71 µM) in [9]; 64 µg/mL (≈ 247 µM) in assay [10]; 128 µg/mL (≈ 494 µM) in assay [4]; 64 µg/mL (≈ 247 µM) in assay [11]. Besides, it took 128 µg/mL (≈ 494 µM) to inhibit growth in [6] (MIC).

Regarding `Cc1nnc2ccnc(C)c2n1`, the MIC turned out to be 8 µg/mL (≈ 49.9 µM) in assay [8]; 64 µg/mL (≈ 400 µM) in assay [3]; 128 µg/mL (≈ 799 µM) in assay [4]; 8 µg/mL (≈ 49.9 µM) in assay [12]; 8 µg/mL (≈ 49.9 µM) in assay [11]; 8 µg/mL (≈ 49.9 µM) in assay [13]. Further, the MIC in assay [14] came to 8 µg/mL (≈ 49.9 µM).

For the compound `COc1cc(-c2nnc3ccncc3n2)cc(OC)c1OC`, the minimum inhibitory concentration (MIC) in assay [15] was found to be 128 µg/mL (≈ 429 µM); in assay [3], 128 µg/mL (≈ 429 µM); in [16], 128 µg/mL (≈ 429 µM); in assay [17] it was 128 µg/mL (≈ 429 µM); in assay [18] it was 64 µg/mL (≈ 215 µM); in assay [6], 128 µg/mL (≈ 429 µM). In assay [7], this compound returned an MIC of 64 µg/mL (≈ 215 µM).

For `Cc1nccc2nncnc12`, the minimal inhibitory concentration (MIC) is 4 µg/mL (≈ 27.4 µM) in assay [8]; 16 µg/mL (≈ 109 µM) in [19]; 32 µg/mL (≈ 219 µM) in assay [3]; 64 µg/mL (≈ 438 µM) in assay [4]; 16 µg/mL (≈ 109 µM) in assay [20]; 8 µg/mL (≈ 54.7 µM) in assay [21]. In addition, in [7], 8 µg/mL (≈ 54.7 µM) was the least that counted as inhibitory (MIC).

In the case of `Fc1ccc(-c2nnc3ccncc3n2)cc1F`, the MIC was 16 µg/mL (≈ 65.5 µM) in assay [1]; 4 µg/mL (≈ 16.4 µM) in assay [22]; 16 µg/mL (≈ 65.5 µM) in [4]; 4 µg/mL (≈ 16.4 µM) in assay [11]; 32 µg/mL (≈ 131 µM) in assay [23]; 1 µg/mL (≈ 4.09 µM) in assay [24]. In assay [7], this compound came in with an MIC of 8 µg/mL (≈ 32.8 µM).

Consider `c1ccc(-c2nnc3ccncc3n2)nc1`, for which the MIC stood at 64 µg/mL (≈ 306 µM) in assay [15]; 64 µg/mL (≈ 306 µM) in assay [1]; 2 µg/mL (≈ 9.56 µM) in assay [25]; 32 µg/mL (≈ 153 µM) in assay [3]; 64 µg/mL (≈ 306 µM) in assay [4]; 16 µg/mL (≈ 76.5 µM) in assay [16]. For the same compound, the MIC in assay [11] is 32 µg/mL (≈ 153 µM); in assay [26] it was 32 µg/mL (≈ 153 µM); in assay [17] it was 64 µg/mL (≈ 306 µM); in assay [6], 64 µg/mL (≈ 306 µM).

Regarding `c1ccc2c(c1)ncc1ncnnc12` [STRINOLINE], the minimal inhibitory concentration (MIC) in [4] came to 16 µg/mL (≈ 87.8 µM); in assay [27], 8 µg/mL (≈ 43.9 µM); in assay [11], 4 µg/mL (≈ 22 µM); in assay [28], 4 µg/mL (≈ 22 µM); in assay [13], 8 µg/mL (≈ 43.9 µM); in assay [6] it was 16 µg/mL (≈ 87.8 µM). Also, the MIC in assay [7] turned out to be 8 µg/mL (≈ 43.9 µM).

For `c1cc2c(cn1)NC1(CCCCC1)N=N2`, the minimal inhibitory concentration (MIC) came to 128 µg/mL (≈ 633 µM) in assay [1]; 32 µg/mL (≈ 158 µM) in assay [2]; 128 µg/mL (≈ 633 µM) in [3]; 128 µg/mL (≈ 633 µM) in assay [4]; 128 µg/mL (≈ 633 µM) in assay [6]; 32 µg/mL (≈ 158 µM) in assay [29]. The compound further displayed an MIC in [7] of 128 µg/mL (≈ 633 µM).

For the compound `Cc1cc2nnc(-c3ccncc3)nc2c(C)n1`, the MIC is 32 µg/mL (≈ 135 µM) in [15]; 64 µg/mL (≈ 270 µM) in [10]; 32 µg/mL (≈ 135 µM) in assay [16]; 32 µg/mL (≈ 135 µM) in assay [30]; 32 µg/mL (≈ 135 µM) in assay [31]; greater than 128 µg/mL in [17]. Further, the MIC in [32] came to 64 µg/mL (≈ 270 µM); in assay [6], 128 µg/mL (≈ 539 µM); in assay [7], 32 µg/mL (≈ 135 µM).

Consider `FC(F)(F)c1nnc2ccncc2n1`, for which the MIC was found to be 16 µg/mL (≈ 80 µM) in [15]; 32 µg/mL (≈ 160 µM) in assay [3]; 16 µg/mL (≈ 80 µM) in assay [16]; 16 µg/mL (≈ 80 µM) in assay [20]; 8 µg/mL (≈ 40 µM) in assay [17]; 32 µg/mL (≈ 160 µM) in assay [6]. For the same compound, in [14], the MIC was 8 µg/mL (≈ 40 µM).

In the case of `N#Cc1ccc(-c2nnc3ccncc3n2)cc1`, the minimal inhibitory concentration (MIC) is greater than 128 µg/mL in assay [15]; 64 µg/mL (≈ 274 µM) in assay [1]; 2 µg/mL (≈ 8.58 µM) in assay [25]; 4 µg/mL (≈ 17.2 µM) in assay [33]; 128 µg/mL (≈ 549 µM) in assay [3]; 64 µg/mL (≈ 274 µM) in assay [4]. The MIC is 128 µg/mL (≈ 549 µM) in assay [16], 8 µg/mL (≈ 34.3 µM) in assay [12], 128 µg/mL (≈ 549 µM) in [17] and 4 µg/mL (≈ 17.2 µM) in assay [34].
